System: MS2 coat protein
Assay: apparent Kd, MS2 coat protein; higher = weaker binding; RNA-MaP array; FMN 200 µM where present
Summary of the method: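 Designs were transcribed by stalled E. coli RNA polymerase on Illumina sequencing-chip clusters. They were titrated with SNAP-549-labelled MS2 coat protein from 0.7 or 1.5 nM, doubling to 3 µM, without and then with constant ligand. Buffer: 100 mM Tris-HCl pH 7.5, 80 mM KCl, 4 mM MgCl2, BSA, DTT, yeast tRNA, Tween-20. Green signal was normalised to red-channel RNA signal and control-cluster median Fmax. Apparent Kd is the median of filtered per-cluster binding-curve fits.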

[1] = designed as: OFF switch for flavin mononucleotide, no ligand
[2] = ligand present: flavin mononucleotide, designed as: OFF switch for flavin mononucleotide
[3] = designed as: ON switch for flavin mononucleotide, no ligand
[4] = ligand present: flavin mononucleotide, designed as: ON switch for flavin mononucleotide

Row | Sequence | apparent Kd [1] [nM] | apparent Kd [2] [nM] | apparent Kd [3] [nM] | apparent Kd [4] [nM]
1 | AACCAUGUCCGAGGAUAUCUGGAAACAUUUCCAAGAGAAGGCGGACAUGAGGAUCACCCAUGUCUCUCCUCAUCAAAUCCAAGU | 12.4 | 94.6 | – | –
2 | UAUAUGUCAGGAUAUUGAUUGGGAUGGAAUUUAGUUUUGGUUAAGAAGGGACAUGAGGAUCACCCAUGUUCCUC | 17.1 | 18.4 | – | –
3 | ACAAGACAUGAGGAUCACCCAUGUGAGGAUAUGCUCGGAUGACAUGACGUUAGCUAACGCAGAAGGCACAAUAA | 55.8 | 56 | – | –
4 | GCAUUUCAGUAAGGAUAUAUAAACAUGACGAUACAUGAGGAUCACCCAUGUGUAGAAGGUACUAAUACAUAUAAUGCAAUGGUC | 26.6 | 21.1 | – | –
5 | CGAUGACACAGUCAUCCAAUACGAACAUGAGGAUCACCCAUGUAGGAUAUGCUACUCACAGAGUAGCAGAAGGACAUGUGCCUU | 41.4 | 182 | – | –
6 | UUACUGUUAUAGAAGGGUAUUUGGGAAUUACAUGAGGAUCACCCAUGUUUUAUAGGAUAUGUAUAUAGUAUUUAAUCAAGUUUA | 17.8 | 15.7 | – | –
7 | AUGCUUCACACAGGAUAUACAUGAGGAUCACCCAUGUGUCCUCCGUAGCUGACACCAGCUACGCUGUAGAAGGGUGUGAAGCAU | 261 | 201 | – | –
8 | UCAGUUCUGCAAGGAUAUCGUCCUAGUUUGGUACGAGAAGGUGCUUUUGUUUUUUCCUUGUGUUGACAUGAGGAUCACCCAUGU | 35.8 | 46.5 | – | –
9 | AUAAUGUGAGGAUAUCAGUCGACUAGCUGCGGCUAGUCGACUGAGAAGGCACAUGAGGAUCACCCAUGUAGAUC | 978 | 47.7 | – | –
10 | GGGUGAGCUCAAGGAUAUCCAAAAUGGUUACAUGAGGAUCACCCAUGUCCAGGCGAAUAAAGGCCGGAGAAGGUGAGGGCCCUC | – | – | 60.2 | 156
11 | CAAUGUCAAAAGGAUAUUGCCAGCAUAAAUGGUCGAGAAGGUUUGACAUGAGGAUCACCCAUGUAAUGAACCUG | 14.6 | 51.2 | – | –
12 | UAUAUGUGAGGAUAUCAGGUGUGCUAGCGAACUGGUACAUCUGAGAAGGCACAUGAGGAUCACCCAUGUAUCUU | 27.7 | 105 | – | –
13 | GGUCCGUAACAGAAGGCCGUAACUGGUGGUGGCGGAGGAUAUGUGGGCGGCCCUUGACAACAUGAGGAUCACCCAUGUAUGUAA | – | – | 328 | 30.6
14 | GCUCGAUGAGCUGUCUACAUGAGGAUCACCCAUGUAGAUGGGCAGGAUAUUUACGUGCUUUAUGUAGAGAAGGGCCCAUCGAGC | – | – | – | 28.8
15 | UGAAAUCAUGUAGGAUAUGCAUGGCGAAGCUACGCAGAAGGACAUGAGGAUCACCCAUGUUAAAGCUACCGGAUACGGUGGCAA | 192 | 156 | – | –
16 | AAUUAACAUGAGGAUCACCCAUGUGAGGAUAUGGUAUUACUUGGACAGCUAUGAUCUACCAGAAGGCACAUAUA | 28.7 | 49.4 | – | –
17 | GUAUAUCACUCAGGAUAUCUGUAAUUUAUUGAAACAUGAGGAUCACCCAUGUUCAUAAAUUUAUAGGAGAAGGGAGAGAUAUAC | – | – | 4.39 | 4.58
18 | AAACAUGUCCGAGGAUAUCUGAGAUCACUUUCAAGAGAAGGCGGACAUGAGGAUCACCCAUGUCUCUCCUCAUCAACUCCAAAU | 8.01 | 41.9 | – | –
19 | CGGUGACAUGAGGAUCACCCAUGUUAGGAUAUACAAAAGCUCGCUCAAGGGCGGCGAAGUAGAAGGAGCGUGCC | 21.7 | 29.7 | – | –
20 | GUAGCUAUUAAAGGAUAUUCAUACCGGAGACGGACAUGAGGAUCACCCAUGUGGCGAAAGCCUUGGGAGAAGGUUAUUAGCUAC | – | – | 452 | 17.7
21 | GUCAUACAUGAGGAUCACCCAUGUAAGGAUAUGCUAGCGGUCGGCUGACUGACUGCUAGCAGAAGGUACAUGAU | 64.1 | 90 | – | –
22 | CCAUAAUUGAUCCAAUUUUACAACAUGAGGAUCACCCAUGUGCAGGAUAUCGUGAAAGUUAAAUACGAGAAGGGCAAGAACUGC | 560 | 356 | – | –
23 | AUAUCUUAUGAGAAGGCGAUCAUGAAACAUGAUCGAGGAUAUCAUGUAAACAUGAGGAUCACCCAUGUAUGGGUAUUAUGGUAU | – | – | 89.4 | 57
24 | GUCGAGUGAGGAUAUGGUGAGUAGUGCCAGAGCGCUGCUCACCAGAAGGCACAUGAGGAUCACCCAUGUAUAGC | 16.8 | 29.9 | – | –
25 | UGGUUCAUGGGAGGAUAUGGGAUGAUAACAUGAGGAUCACCCAUGUUAAAGAUGCCGAGAGGCAACUAGAAGGCCCAUGAACCU | – | – | 268 | 61.7
26 | UUAAAUCGAAACAUGAGGAUCACCCAUGUGUUGUGAUUAAUAUAGGAUAUGUGUAUACUUUUAUGACAGAAGGAUGAUAAUACU | – | – | 12.3 | 10.7
27 | AGCAUGUGAGGAUAUGCGGACUCCGGUAAAGCUGGAGUCCAGUAGAAGGCACAUGAGGAUCACCCAUGUGAGAU | 59.7 | 212 | – | –
28 | AAUGAAUAUAAAUUGUAUUUGUCGUAGGAUAUGGGUGACAUGAGGAUCACCCAUGUUGCAGACGACCAGAAGGGCGGCGGAUAU | – | – | 18 | 18.2

Row | Sequence | apparent Kd [1] [nM] | apparent Kd [2] [nM] | apparent Kd [3] [nM] | apparent Kd [4] [nM]
29 | UGGUACUAGGGAGGAUAUGGGAAGAUACAUGAGGAUCACCCAUGUUUAAGAAUGCCGAGAGGCAACUAGAAGGCCCUAGUUCCU | – | – | 390 | 19.5
30 | AUAUCCGAAGCAGGAUAUCGACGAGGUGUCGAGAUAGAGCGUACUCACAUGAGGAUCACCCAUGUCGAGAAGGGCUAUAGGAUA | 22.2 | 83.4 | – | –
31 | ACAUGAGGAUCACCCAUGUUAAACGAGGAUAUAUGACUGCACAUGAGGUUCACCCAUGUUCUACCGUAGAAGGUGUAAAUAAUU | – | – | 68.5 | 70.6
32 | UCUAAGCGAAUCAAGAUGGAUAGAACAUGAGGAUCACCCAUGUAGGAUAUGCUACACAAAGUGUAGCAGAAGGACAAGCUUAGA | 25.9 | 36.2 | – | –
33 | UCGCUGCGAGGAUAUACGUGCGCGCGCUCGCGUUCGCGCGUACAUGAGGAUCACCCAUGUAGAAGGCGCGCUGC | 13.5 | 13.2 | – | –
34 | UUAUGUCGCGUAGGAUAUCACUAGUGUUGUAAUUUAAUUGUAAUUACGAUGUGAGAAGGACGUACACAUGAGGAUCACCCAUGU | 20.3 | 16.2 | – | –
35 | CUCGGACAUGAGGAUCACCCAUGUGAGGAUAUGAUGCGAUCGUCGAAAGACGAUAGCAUCAGAAGGCACAAAUG | 75.6 | 301 | – | –
36 | GGUUCCUUCACAGGAUAUGCUAUCCUUUGGGUAGCAGAAGGGUGAUACAUGAGGAUCACCCAUGUGGAGCCAGGGCGUGAGCCC | – | – | 1260 | 428
37 | AACUCACAUGAGGAUCACCCAUGUGAGGAUAUGAUACUAUGUACUUCGGUACAUAGUAUCAGAAGGCAUGUGGG | 50.5 | 28.1 | – | –
38 | UAUAUGUCAGGAUAUCGAUUGGAAUGGAAUUCAGUUCUGGUUGAGAAGGGACAUGAGGAUCACCCAUGUUUUUC | 37.3 | 171 | – | –
39 | AUGUGACAUGAGGAUCACCCAUGUAAGGAUAUAUGACUAAGGACUUCCUUGGUAGCGCGUAGAAGGUACGUGAA | 19.6 | 20 | – | –
40 | AUCCGACAUGAGGAUCACCCAUGUCAGGAUAUGGACUGACACCGAAAGAGUGGAGGAACCAGAAGGGACUGGGC | 27.7 | 46.5 | – | –
41 | GUAGCAUACCGAGGAUAUUCAGGGCGUGGAUAUACAUGAGGAUCACCCAUGUGGCGAAAGCCUAGGGAGAAGGCGGAAUGCUAC | – | – | 23.6 | 17
42 | AGUGUCAUCCAGAAGGCCUCAUUACAUGAGGAUCACCCAUGUAAUCGUGGGAGGAUAUGGAUGAUACAGCUACGUUUCGUAGCA | – | – | 7.42 | 4.65
43 | GAGAAGAGGGAAGGAUAUACAUGAGGAUCACCCAUGUAGAUAGGUUUAAUAGGUUGUUGUUGUUUGUAGAAGGUCCGGUUUGUU | 18 | 16.8 | – | –
44 | AGAAACUACGAGAAGGACAUAUGACUAAGACUAAACAUGAGGAUCACCCAUGUAGGAUAUCGUAGUUUCAGGAUCGUGAGAUCA | 5.75 | 7.87 | – | –
45 | AAGGACUGAGGAUAUGCGCGGGCAAGAUCCUCAAUCCCAAAACAUGAGGAUCACCCAUGUAGAAGGCAGAAAUA | 25.8 | 22.6 | – | –
46 | GGUAUCGGAGGAGGAUAUGAGCGUAUCGCUGCCUCAGAAGGCCUACUGAUACAUGAGGAUCACCCAUGUUGCGGUAAUCCUACU | 283 | 23.5 | – | –
47 | AUGAGGUCAGGAUAUGCAUGGCGGGACUUGCGUCGUGGCGUGGAGAAGGGACAUGAGGAUCACCCAUGUGGAGU | 91.4 | 50.5 | – | –
48 | CUUUUGUGAGGAUAUUAGUAGUAAACGAACAAAAUUAUUACUGAGAAGGCACAUGAGGAUCACCCAUGUUCCUC | 46 | 575 | – | –
49 | GUAGCUAUCGGAGGAUAUUCAAUAUACAUGAGGAUCACCCAUGUUAAAGUGGGAGAAGGCCGAUAGCUACAAGAGCGAAAGCUC | – | – | 13.6 | 6
50 | AUUGUUAAGUUAGGAUAUAGUAAAAUAAUUUAAUUAGAAGGAGCUCACAUGAGGAUCACCCAUGUAAGAGGAUCACCCAUGUAU | 23.5 | 18.9 | – | –
51 | AGAUAGUGCAGAGGAUAUCUUAAUAGAAAGAAUAGAGAAGGCUGACAUGAGGAUCACCCAUGUGAUGUCUUGAGACUACAUGGU | 48.4 | 336 | – | –
52 | AGUUUGUGAGGAUAUCCAAUAUAUGACAUGAGGAUCACCCAUGUUUCCACUCGUACCUCCGGAGAAGGCACUGCGU | 30.7 | 26.9 | – | –
53 | CCGGAAAGGGAGGAUAUAGGAGUCGAUAGACACCUAGAAGGCCUGACAUGAGGAUCACCCAUGUGUCCUACCGG | 15 | 25 | – | –
54 | UCCUUGUCCUGAGGAUAUCCGCGGUUCCCAAAAGGAGAAGGCAGGACAUGAGGAUCACCCAUGUACCCAGAAAACGUGCAGAAU | 9.87 | 42.7 | – | –
55 | UUUAAGUCAGGAUAUCGUUAAUUUAAUUAUUUAUUUUAGUUCGAGAAGGGACAUGAGGAUCACCCAUGUAAUUU | 40.5 | 63.1 | – | –
